Measurements from ChEMBL document CHEMBL1124843, “Water-soluble renin inhibitors: design of a subnanomolar inhibitor with a prolonged duration of action” (J Med Chem, 1990).
pIC50: −log10 of the molar value. Converted amounts (≈) assume the structure as drawn.

Columns and labels:
Renin [1] = target: T1, Renin (Homo sapiens, UniProt P00797); assay: Inhibitory activity against purified human renal renin at pH 6.5; type: functional
T1 sequence (P00797 whole entry): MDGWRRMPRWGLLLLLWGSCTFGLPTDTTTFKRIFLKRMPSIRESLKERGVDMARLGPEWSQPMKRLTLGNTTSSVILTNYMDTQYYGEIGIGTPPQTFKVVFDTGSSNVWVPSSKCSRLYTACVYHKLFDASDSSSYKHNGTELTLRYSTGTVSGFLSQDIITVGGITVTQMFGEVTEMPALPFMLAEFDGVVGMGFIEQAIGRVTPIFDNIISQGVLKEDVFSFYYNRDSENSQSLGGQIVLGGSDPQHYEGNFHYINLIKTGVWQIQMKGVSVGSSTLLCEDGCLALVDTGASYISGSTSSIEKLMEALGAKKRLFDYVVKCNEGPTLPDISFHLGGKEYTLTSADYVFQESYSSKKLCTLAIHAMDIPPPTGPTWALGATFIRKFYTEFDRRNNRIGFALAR

Renin [2] = target: T1, Renin; assay: Inhibitory activity against human plasma renin at pH 7.4; type: functional, cell-free
[3] = Log P value at the pH of 7.4; type: physicochemical; conditions: octanol/water, pH 7.4; read-out: LogD7.4
Method in brief: (§1)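 Octanol/water partition. Inhibitor (0.3–0.5 mg) was dissolved in 1.00 mL octanol, and 200 μL was added to 5.00 mL buffer: 0.1 M PIPES pH 6.5 or 0.1 M HEPES pH 7.4. Samples were shaken 2 h and centrifuged, and both phases were diluted and quantified by HPLC. P was calculated from peak areas × dilution factors.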

[4] = Log P value at the pH of 6.5; type: physicochemical; conditions: octanol/water, pH 6.5; read-out: LogD6.5; method in brief: as §1
[5] = Solubility at 37 degree C and pH of 7.4; type: physicochemical; conditions: pH 7.4; read-out: S
[6] = Plasma level when given intraduodenally to anesthetized rats from portal sample at 30 min; type: ADME, organism-based; conditions: rat, read-out: Plasma level
Method in brief: (§2)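 Anesthetized rats (n = 4) received unlabelled drug intraduodenally at 10 mg/kg. Portal and systemic blood were sampled at 10 and 30 min. Plasma drug levels were determined by a renin inhibition assay. Values are mean ± SE.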

[7] = Plasma level when given intraduodenally to anesthetized rats from portal sample at 10 min; type: ADME, organism-based; conditions: rat, read-out: Plasma level; method in brief: as §2
[8] = Plasma level when given intraduodenally to anesthetized rats (systemic) at 30 min; type: ADME, organism-based; conditions: rat, read-out: Plasma level; method in brief: as §2
Rattus norvegicus [9] = assay: Excretion of radiolabeled [14C]-21 in rats when administered intravenously at the dose of 1.0 mg/kg; type: ADME, organism-based; design: dose 1 mg/kg, route intravenous; conditions: in vivo, iv
Method in brief: (§3)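 Rats got [14C]-labelled inhibitor (label at oxazolidinone carbonyl), 1 mg/kg orally or intravenously. Urine and feces were collected over 72 h. Feces were homogenized in 70% aqueous ethanol and aliquots burned in a sample oxidizer. Total radioactivity was counted by liquid scintillation with internal-standard quench correction and expressed as % of dose. Mean ± SE, n = 2.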

[10] = % change in blood pressure when administarted intravenously.; type: ADME; conditions: iv
Method in brief: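 Anesthetized, salt-depleted cynomolgus monkeys, 0.1 mg/kg iv bolus (n = 5). Maximum % change in mean arterial pressure taken from the T = 0 baseline. […] Values are mean ± SE.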

Rattus norvegicus [11] = assay: metabolic profile radiolabeled [14C]-21 in rats when administered orally at the dose of 1.0 mg/kg; type: ADME, organism-based; design: dose 1 mg/kg, route oral; conditions: in vivo, po
Method in brief: (§4)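 Rats were dosed orally or iv at 1 mg/kg with 14C-labelled drug. Urine and fecal samples were profiled by C-18 HPLC with a linear 15–50% aqueous acetonitrile gradient containing 0.1% TFA. Peaks were tentatively identified by retention time against reference standards, using 215 nm absorbance or radioactivity. Results are given as % of 14C dose, mean ± SE, n = 2.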

[12] = Plasma level when given intraduodenally to anesthetized rats (systemic) at 10 min; type: ADME, organism-based; conditions: rat, read-out: Plasma level; method in brief: as §2
Rattus norvegicus [13] = assay: Excretion of radiolabeled [14C]-21 in rats when administered orally at the dose of 1.0 mg/kg; type: ADME, organism-based; design: dose 1 mg/kg, route oral; conditions: in vivo, po; method in brief: as §3
Rattus norvegicus [14] = assay: metabolic profile radiolabeled [14C]-21 in rats when administered intravenously at the dose of 1.0 mg/kg; type: ADME, organism-based; design: dose 1 mg/kg, route intravenous; conditions: in vivo, iv; method in brief: as §4
[15] = target: Renin (Macaca fascicularis); assay: Inhibitory activity against monkey plasma renin at pH 7.4

| pIC50 (Renin [1]) | pIC50 (Renin [2]) | logD [3] | logD [4] | solubility [5] | Compound | other results |
| --- | --- | --- | --- | --- | --- | --- |
| 8.10 | 7.34 | 1.42 | 1.2 |  | CCN1C[C@@H]([C@H](O)[C@H](CC2CCCCC2)NC(=O)[C@H](Cc2cnc[nH]2)NC(=O)[C@H](Cc2ccc(OC)cc2)NC(=O)N(C)CC(O)CO)OC1=O (stereo partly drawn) |  |
| 9.23 | 8.82 | 2.45 | 2.29 | 3.4 mM (≈ 2270 µg/mL) | CCN1C[C@@H]([C@H](O)[C@H](CC2CCCCC2)NC(=O)[C@H](Cc2cnc[nH]2)NC(=O)[C@@H](CC(=O)N(C)CCOC)Cc2ccccc2)OC1=O |  |
|  |  | 2.21 | 1.89 | 5.4 mM (≈ 4010 µg/mL) | CCN1C[C@@H]([C@H](O)[C@H](CC2CCCCC2)NC(=O)[C@H](Cc2c[nH]cn2)NC(=O)[C@@H](CC(=O)N(C)CCOCOCCOC)Cc2ccccc2)OC1=O | concentration at 0.5 h [6]: 420 ng/mL; concentration at 10 min [7]: 360 ng/mL; concentration at 0.5 h [8]: 2.5 ng/mL; Dose (Rattus norvegicus [9]): 8.5%; Change [10]: 43%; Dose (Rattus norvegicus [11]): 73%; concentration at 10 min [12]: 1.6 ng/mL; Dose (Rattus norvegicus [13]): 1.9%; Dose (Rattus norvegicus [14]): 35% |
| 8.16 | 8.06 | 1.22 | 0.91 |  | CCN1C[C@@H]([C@H](O)[C@H](CC2CCCCC2)NC(=O)[C@H](Cc2c[nH]cn2)NC(=O)[C@H](Cc2ccc(OC)cc2)NC(=O)N2C[C@@H](O)[C@@H](O)C2)OC1=O |  |
| 8.80 | 8.14 | 1.87 | 1.56 | 8.7 mM (≈ 7470 µg/mL) | CCN1C[C@@H]([C@H](O)[C@H](CC2CCCCC2)NC(=O)[C@H](Cc2cnc[nH]2)NC(=O)[C@@H](CC(=O)N2C[C@H](OCOCCOC)[C@H](OCOCCOC)C2)Cc2ccccc2)OC1=O |  |
| 8.77 | 8.00 | 2.85 | 2.67 | 0.37 mM (≈ 242 µg/mL) | CCN1C[C@@H]([C@H](O)[C@H](CC2CCCCC2)NC(=O)[C@H](Cc2c[nH]cn2)NC(=O)[C@H](Cc2ccc(OC)cc2)NC(=O)C(C)C)OC1=O |  |
| 9.00 | 8.89 | 2.2 | 1.9 |  | CCN1C[C@@H]([C@H](O)[C@H](CC2CCCCC2)NC(=O)[C@H](Cc2cnc[nH]2)NC(=O)[C@@H](CC(=O)N2CCOCC2)Cc2ccccc2)OC1=O |  |
| 8.47 | 8.02 | 2.11 | 1.91 | 5.9 mM (≈ 4120 µg/mL) | CCN1C[C@@H]([C@H](O)[C@H](CC2CCCCC2)NC(=O)[C@H](Cc2cnc[nH]2)NC(=O)[C@H](Cc2ccc(OC)cc2)NC(=O)N2CCOCC2)OC1=O |  |
| 9.31 | 8.96 | 2.49 | 2.28 |  | CCN1C[C@@H]([C@H](O)[C@H](CC2CCCCC2)NC(=O)[C@H](Cc2cnc[nH]2)NC(=O)[C@@H](CC(=O)N(C)CCOCOC)Cc2ccccc2)OC1=O |  |
|  |  |  |  | 0.045 mM (≈ 26.9 µg/mL) | CC(C)C(=O)N[C@@H](Cc1ccccc1)C(=O)N[C@@H](Cc1cnc[nH]1)C(=O)N[C@@H](CC1CCCCC1)[C@@H](O)[C@@H](O)CN=[N+]=[N-] | pIC50 [15]: 9.54; Change [10]: 18% |
| 8.77 | 7.85 | 2.03 | 1.83 |  | CCN1C[C@@H]([C@H](O)[C@H](CC2CCCCC2)NC(=O)[C@H](Cc2c[nH]cn2)NC(=O)[C@H](Cc2ccc(OC)cc2)NC(=O)N(C)CCOCOCCOC)OC1=O |  |
| 9.07 | 8.60 | 1.94 | 1.74 | 5.2 mM (≈ 3410 µg/mL) | CCN1C[C@@H]([C@H](O)[C@H](CC2CCCCC2)NC(=O)[C@H](Cc2cnc[nH]2)NC(=O)[C@@H](CC(=O)N(C)CCO)Cc2ccccc2)OC1=O |  |
| 8.57 | 7.96 | 2.31 | 2.08 | 4.5 mM (≈ 3470 µg/mL) | CCN1C[C@@H]([C@H](O)[C@H](CC2CCCCC2)NC(=O)[C@H](Cc2cnc[nH]2)NC(=O)[C@@H](CC(=O)N2C[C@H](OCOC)[C@H](OCOC)C2)Cc2ccccc2)OC1=O |  |
| 7.92 | 7.23 | 2.06 | 1.94 |  | CCN1C[C@@H]([C@H](O)[C@H](CC2CCCCC2)NC(=O)[C@H](Cc2cnc[nH]2)NC(=O)[C@H](Cc2ccc(OC)cc2)NC(=O)N2C[C@H](OCOC)[C@H](OCOC)C2)OC1=O |  |
| 8.07 | 7.59 | 1.67 | 1.58 |  | CCN1C[C@@H]([C@H](O)[C@H](CC2CCCCC2)NC(=O)[C@H](Cc2cnc[nH]2)NC(=O)[C@H](Cc2ccc(OC)cc2)NC(=O)N2C[C@H](OCOCCOC)[C@H](OCOCCOC)C2)OC1=O |  |
| 8.34 | 7.57 | 2.3 | 2.08 | 2.1 mM (≈ 1530 µg/mL) | CCN1C[C@@H]([C@H](O)[C@H](CC2CCCCC2)NC(=O)[C@H](Cc2c[nH]cn2)NC(=O)[C@H](Cc2ccc(OC)cc2)NC(=O)N(C)CCOCOC)OC1=O |  |
